In ChEMBL document CHEMBL1926677, “Further structure-activity relationship studies on 8-substituted-3-[2-(diarylmethoxyethylidenyl)]-8-azabicyclo[3.2.1]octane derivatives at monoamine transporters” (Bioorg Med Chem, 2011):
pKi: −log10 of the molar value.

How the values were obtained:
[1] = molecular target: Transporter (Rattus norvegicus, UniProt Q63380); assay: Displacement of [3H]nisoxetine from NET in Sprague-Dawley rat brain cortex membranes after 1 hr; format: cell membranes, Membrane
Outline: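 Rat frontal cortex membranes in 50 mM Tris, 120 mM NaCl, 5 mM KCl, pH 7.4, washed at 50,000 × g, 8 mg wet tissue/tube. 0.5 nM [3H]nisoxetine, 1 h on ice; GF/B filters presoaked in 0.05% PEI. Nonspecific: 1 µM desipramine. Compounds first screened at 1 µM for displacement.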

[2] = molecular target: Sodium-dependent dopamine transporter (Rattus norvegicus, UniProt P23977); assay: Displacement of [3H]WIN35428 from DAT in Sprague-Dawley rat brain homogenates after 1 hr by scintillation counting; format: tissue-based
Outline: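 Male Sprague-Dawley rats (200–250 g); caudate-putamen homogenised in ice-cold modified Krebs-HEPES buffer pH 7.4, washed by repeated 20,000 × g spins; fresh membranes ~0.3% w/v (150–300 µg protein). Nonspecific: 100 µM cocaine.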

[3] = organism: Rattus norvegicus; assay: Selectivity ratio of Ki for SERT in Sprague-Dawley rat brain homogenates to Ki for DAT in Sprague-Dawley rat brain homogenates; format: tissue-based
[4] = organism: Rattus norvegicus; assay: Selectivity ratio of Ki for NET in Sprague-Dawley rat brain cortex membranes to Ki for DAT in Sprague-Dawley rat brain homogenates; format: cell membranes; settings: Membrane
[5] = molecular target: Sodium-dependent serotonin transporter (Rattus norvegicus, UniProt P31652); assay: Displacement of [3H]citalopram from SERT in Sprague-Dawley rat brain homogenates after 60 mins by liquid scintillation counting; format: tissue-based
Outline: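 Midbrain from male Sprague-Dawley rats (200–225 g), frozen, homogenised in 50 mM Tris with 120 mM NaCl, 5 mM KCl (pH 7.4, 25 °C), washed at 20,000 × g. Nonspecific: 1 µM citalopram. GF/B filters in polyethylenimine, liquid scintillation counting.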

[6] = Selectivity ratio of DAT over SERT

Chain of Sodium-dependent dopamine transporter (P23977 whole entry): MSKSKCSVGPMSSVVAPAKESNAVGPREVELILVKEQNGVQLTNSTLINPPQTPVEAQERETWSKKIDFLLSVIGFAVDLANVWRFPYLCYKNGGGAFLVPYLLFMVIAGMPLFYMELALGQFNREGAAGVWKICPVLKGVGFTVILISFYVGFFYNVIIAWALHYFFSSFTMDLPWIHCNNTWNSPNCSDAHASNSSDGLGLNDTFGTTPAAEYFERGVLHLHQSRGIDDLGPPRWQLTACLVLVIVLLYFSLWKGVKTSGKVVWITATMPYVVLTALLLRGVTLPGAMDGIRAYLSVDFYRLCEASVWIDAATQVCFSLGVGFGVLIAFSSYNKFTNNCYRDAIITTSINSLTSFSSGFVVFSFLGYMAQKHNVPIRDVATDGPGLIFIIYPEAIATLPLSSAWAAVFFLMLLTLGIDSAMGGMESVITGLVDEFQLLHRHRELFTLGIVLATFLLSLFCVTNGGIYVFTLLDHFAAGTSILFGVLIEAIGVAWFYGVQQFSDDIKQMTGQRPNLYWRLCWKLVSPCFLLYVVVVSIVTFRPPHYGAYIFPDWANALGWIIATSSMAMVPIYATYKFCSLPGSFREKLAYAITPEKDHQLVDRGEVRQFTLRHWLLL
Chain of Sodium-dependent serotonin transporter (P31652 whole entry): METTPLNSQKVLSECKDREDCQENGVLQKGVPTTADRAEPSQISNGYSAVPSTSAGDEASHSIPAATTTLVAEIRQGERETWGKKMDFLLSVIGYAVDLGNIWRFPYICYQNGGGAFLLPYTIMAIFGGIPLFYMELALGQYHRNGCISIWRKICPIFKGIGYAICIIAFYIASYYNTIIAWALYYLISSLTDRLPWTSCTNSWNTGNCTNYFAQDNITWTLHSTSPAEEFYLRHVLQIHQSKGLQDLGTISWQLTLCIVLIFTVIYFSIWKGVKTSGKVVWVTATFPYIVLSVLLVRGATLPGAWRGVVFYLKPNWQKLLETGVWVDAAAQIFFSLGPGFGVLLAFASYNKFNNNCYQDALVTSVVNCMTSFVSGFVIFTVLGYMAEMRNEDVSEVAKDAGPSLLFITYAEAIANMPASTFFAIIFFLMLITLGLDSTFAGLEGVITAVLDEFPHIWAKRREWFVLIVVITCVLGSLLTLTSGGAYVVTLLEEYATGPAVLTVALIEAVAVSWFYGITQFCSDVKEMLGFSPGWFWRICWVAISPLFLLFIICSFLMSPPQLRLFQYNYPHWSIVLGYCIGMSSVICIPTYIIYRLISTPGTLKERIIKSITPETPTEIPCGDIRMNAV
Chain of Transporter (Q63380 whole entry): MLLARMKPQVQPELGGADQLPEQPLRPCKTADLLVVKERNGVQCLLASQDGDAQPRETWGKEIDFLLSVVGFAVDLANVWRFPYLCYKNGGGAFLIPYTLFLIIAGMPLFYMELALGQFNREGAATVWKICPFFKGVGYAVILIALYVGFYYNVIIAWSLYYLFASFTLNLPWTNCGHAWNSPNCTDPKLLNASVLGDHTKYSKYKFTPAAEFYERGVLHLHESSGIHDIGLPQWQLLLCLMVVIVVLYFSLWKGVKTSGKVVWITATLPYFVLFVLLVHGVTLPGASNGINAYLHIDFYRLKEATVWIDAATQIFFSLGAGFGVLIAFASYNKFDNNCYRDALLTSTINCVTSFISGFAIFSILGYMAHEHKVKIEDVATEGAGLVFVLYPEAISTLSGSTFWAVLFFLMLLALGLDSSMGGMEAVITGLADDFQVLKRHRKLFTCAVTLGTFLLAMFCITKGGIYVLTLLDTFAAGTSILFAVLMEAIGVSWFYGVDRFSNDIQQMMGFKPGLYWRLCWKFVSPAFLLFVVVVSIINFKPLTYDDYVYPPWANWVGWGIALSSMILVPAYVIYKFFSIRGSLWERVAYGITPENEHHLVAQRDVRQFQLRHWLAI

SMILES	pKi [1]	pKi [2]	Ratio Ki [3]	Ratio Ki [4]	pKi [5]	Ratio [6]
Fc1ccc(CN2[C@@H]3CC[C@H]2C/C(=C/COC(c2ccccc2)c2ccccc2)C3)cc1	5.48	8.15	585	477	5.39	–
C#CCN1[C@@H]2CC[C@H]1C/C(=C/COC(c1ccccc1)c1ccccc1)C2	–	6.27	–	–	–	–
Fc1ccc(C(OC/C=C2\C[C@H]3CC[C@@H](C2)N3CC2CC2)c2ccc(F)cc2)cc1	5.60	8.40	1060	625	5.37	–
CN1[C@@H]2CC[C@H]1C/C(=C/COC(c1ccccc1)c1ccccc1)C2	–	6.89	–	–	–	300
C(/COC(c1ccccc1)c1ccccc1)=C1/C[C@H]2CC[C@@H](C1)N2CCCc1ccccc1	–	–	–	–	–	300
Fc1ccc(C(OC/C=C2\C[C@H]3CC[C@@H](C2)N3CCCc2ccccc2)c2ccc(F)cc2)cc1	–	–	–	–	–	300
C=CCN1[C@@H]2CC[C@H]1C/C(=C/COC(c1ccc(F)cc1)c1ccc(F)cc1)C2	5.51	7.68	167	149	5.46	–
C(/COC(c1ccccc1)c1ccccc1)=C1/C[C@H]2CC[C@@H](C1)N2Cc1ccccc1	5.86	7.32	113	29	5.27	300
C(/COC(c1ccccc1)c1ccccc1)=C1/C[C@H]2CC[C@@H](C1)N2CC1CC1	–	6.77	–	–	–	–
Fc1ccc(C(OC/C=C2\C[C@H]3CC[C@@H](C2)N3Cc2ccccc2)c2ccc(F)cc2)cc1	–	–	–	–	5.65	–
CN1[C@@H]2CC[C@H]1C/C(=C/COC(c1ccc(F)cc1)c1ccc(F)cc1)C2	–	7.72	–	–	–	300
CCCN1[C@@H]2CC[C@H]1C/C(=C/COC(c1ccc(F)cc1)c1ccc(F)cc1)C2	5.55	7.39	133	69	5.26	–
CCCN1[C@@H]2CC[C@H]1C/C(=C/COC(c1ccccc1)c1ccccc1)C2	–	6.61	–	–	–	–
CCN1[C@@H]2CC[C@H]1C/C(=C/COC(c1ccccc1)c1ccccc1)C2	–	6.54	–	–	–	–
Fc1ccc(C(OC/C=C2\C[C@H]3CC[C@@H](C2)N3Cc2ccc(Cl)cc2)c2ccc(F)cc2)cc1	5.28	8.41	168	1360	6.18	–
Fc1ccc(CN2[C@@H]3CC[C@H]2C/C(=C/COC(c2ccc(F)cc2)c2ccc(F)cc2)C3)cc1	5.50	8.31	234	643	5.94	–
C=CCN1[C@@H]2CC[C@H]1C/C(=C/COC(c1ccccc1)c1ccccc1)C2	–	6.84	–	–	–	–
Cc1ccc(CN2[C@@H]3CC[C@H]2C/C(=C/COC(c2ccc(F)cc2)c2ccc(F)cc2)C3)cc1	5.56	8.21	68	450	6.39	–
CCN1[C@@H]2CC[C@H]1C/C(=C/COC(c1ccc(F)cc1)c1ccc(F)cc1)C2	5.45	7.40	149	89	5.22	–
Clc1ccc(CN2[C@@H]3CC[C@H]2C/C(=C/COC(c2ccccc2)c2ccccc2)C3)cc1	5.57	8.12	72	554	6.26	–
Cc1ccc(CN2[C@@H]3CC[C@H]2C/C(=C/COC(c2ccccc2)c2ccccc2)C3)cc1	5.75	7.89	57	136	6.13	–
